Reference: ChEMBL document CHEMBL1150387, “Development and experimental validation of a docking strategy for the generation of kinase-targeted libraries” (J Med Chem, 2008)

Assays:
[1] = target: Rho-associated protein kinase 2 (Homo sapiens) (UniProt O75116); assay: Inhibition of ROCK2 at 10 uM by HTRF assay relative to control
In short: (§1)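 HTRF kinase assay, one panel of kinases. Inhibitor stock 50 µM in 100% DMSO; tested at 10 µM. ATP and substrate at final levels near Km. Final buffer: 50 mM Hepes/NaOH pH 7.4, 40 µM Na3VO4, 0.005% Tween-20, 1 mM DTT, MnCl2 or MgCl2 at kinase-dependent levels. Started by adding ATP/substrate. Reaction run at room temperature, time varied by kinase. Detection mix in 50 mM Hepes pH 7.4, 0.1% BSA, 150 mM KF, incubated ≥1 h at room temperature. Activity expressed as % of uninhibited control; n=2.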

[2] = target: Protein-tyrosine kinase 6 (Homo sapiens) (UniProt Q13882); assay: Inhibition of Brk at 10 uM by HTRF assay relative to control; in short: as §1
[3] = target: Protein kinase C alpha type (Homo sapiens) (UniProt P17252); assay: Inhibition of PKCalpha at 10 uM by HTRF assay relative to control; in short: as §1
[4] = target: Mitogen-activated protein kinase 8 (Homo sapiens) (UniProt P45983); assay: Inhibition of JNK1 at 10 uM by HTRF assay relative to control; in short: as §1
[5] = Inhibition of IRK at 10 uM by HTRF assay relative to control; in short: as §1
[6] = target: Calcium/calmodulin-dependent protein kinase type II subunit alpha (Homo sapiens) (UniProt Q9UQM7); assay: Inhibition of CaMK2alpha at 10 uM by HTRF assay relative to control; in short: as §1
[7] = target: Tyrosine-protein kinase Fes/Fps (Homo sapiens) (UniProt P07332); assay: Inhibition of FES at 10 uM by HTRF assay relative to control; in short: as §1
[8] = target: T1, Serine/threonine-protein kinase Chk1 (Homo sapiens) (UniProt O14757); assay: Inhibition of CHK1 at 10 uM by HTRF assay relative to control; in short: as §1
T1 sequence (whole entry): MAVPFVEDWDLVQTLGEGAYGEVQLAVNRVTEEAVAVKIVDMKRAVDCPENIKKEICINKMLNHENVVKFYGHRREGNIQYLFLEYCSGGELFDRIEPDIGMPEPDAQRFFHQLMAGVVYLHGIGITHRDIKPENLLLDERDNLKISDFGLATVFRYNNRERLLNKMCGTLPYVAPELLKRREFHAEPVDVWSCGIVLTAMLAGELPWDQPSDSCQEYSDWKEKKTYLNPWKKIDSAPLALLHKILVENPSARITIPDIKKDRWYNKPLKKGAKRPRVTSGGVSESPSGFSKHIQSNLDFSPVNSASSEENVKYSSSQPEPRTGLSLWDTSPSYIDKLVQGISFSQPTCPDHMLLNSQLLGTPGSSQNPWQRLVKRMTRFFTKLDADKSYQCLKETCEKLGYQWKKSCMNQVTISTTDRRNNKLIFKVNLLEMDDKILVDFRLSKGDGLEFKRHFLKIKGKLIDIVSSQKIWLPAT

[9] = target: Ribosomal protein S6 kinase alpha-3 (Homo sapiens) (UniProt P51812); assay: Inhibition of RSK2 at 10 uM by HTRF assay relative to control; in short: as §1
[10] = target: Fibroblast growth factor receptor 1 (Homo sapiens) (UniProt P11362); assay: Inhibition of FGFR1 at 10 uM by HTRF assay relative to control; in short: as §1
[11] = target: Proto-oncogene tyrosine-protein kinase Src (Homo sapiens) (UniProt P12931); assay: Inhibition of Src at 10 uM by HTRF assay relative to control; in short: as §1
[12] = target: Receptor-type tyrosine-protein kinase FLT3 (Homo sapiens) (UniProt P36888); assay: Inhibition of FLT3 at 10 uM by HTRF assay relative to control; in short: as §1
[13] = target: Cyclin-dependent kinase 1 (Homo sapiens) (UniProt P06493); assay: Inhibition of CDK1 at 10 uM by HTRF assay relative to control; in short: as §1
[14] = target: T2, Inhibitor of nuclear factor kappa-B kinase subunit beta (Homo sapiens) (UniProt O14920); assay: Inhibition of IKK-beta at 10 uM by HTRF assay relative to control; in short: as §1
T2 sequence (whole entry): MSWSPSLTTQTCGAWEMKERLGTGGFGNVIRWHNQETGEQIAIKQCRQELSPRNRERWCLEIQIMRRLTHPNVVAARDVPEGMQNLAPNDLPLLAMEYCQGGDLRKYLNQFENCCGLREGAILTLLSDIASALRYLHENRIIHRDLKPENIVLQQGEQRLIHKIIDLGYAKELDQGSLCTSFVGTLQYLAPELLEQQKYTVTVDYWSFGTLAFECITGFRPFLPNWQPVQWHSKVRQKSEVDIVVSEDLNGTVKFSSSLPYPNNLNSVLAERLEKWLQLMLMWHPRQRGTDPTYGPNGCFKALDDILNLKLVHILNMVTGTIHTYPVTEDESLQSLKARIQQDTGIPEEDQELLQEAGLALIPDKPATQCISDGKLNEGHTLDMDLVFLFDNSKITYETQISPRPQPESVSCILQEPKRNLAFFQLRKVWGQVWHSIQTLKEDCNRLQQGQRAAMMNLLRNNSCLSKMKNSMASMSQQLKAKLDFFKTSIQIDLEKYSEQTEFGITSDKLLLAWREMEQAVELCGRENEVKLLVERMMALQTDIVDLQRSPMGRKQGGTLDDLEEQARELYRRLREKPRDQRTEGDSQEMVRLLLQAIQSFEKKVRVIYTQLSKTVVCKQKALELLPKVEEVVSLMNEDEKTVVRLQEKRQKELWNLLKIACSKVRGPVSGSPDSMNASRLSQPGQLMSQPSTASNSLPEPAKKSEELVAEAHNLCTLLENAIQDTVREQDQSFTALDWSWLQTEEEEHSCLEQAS

[15] = target: RAC-alpha serine/threonine-protein kinase (Homo sapiens) (UniProt P31749); assay: Inhibition of AKT1/PKBalpha at 10 uM by HTRF assay relative to control; in short: as §1
[16] = target: Insulin-like growth factor 1 receptor (Homo sapiens) (UniProt P08069); assay: Inhibition of IGF1R at 10 uM by HTRF assay relative to control; in short: as §1
[17] = target: Vascular endothelial growth factor receptor 2 (Homo sapiens) (UniProt P35968); assay: Inhibition of KDR at 10 uM by HTRF assay relative to control; in short: as §1
[18] = target: Tyrosine-protein kinase Lck (Homo sapiens) (UniProt P06239); assay: Inhibition of Lck at 10 uM by HTRF assay relative to control; in short: as §1
[19] = target: Epidermal growth factor receptor (Homo sapiens) (UniProt P00533); assay: Inhibition of EGFR at 10 uM by HTRF assay relative to control; in short: as §1

Sequence of Cyclin-dependent kinase 1 (Homo sapiens) (P06493 whole entry, looked up): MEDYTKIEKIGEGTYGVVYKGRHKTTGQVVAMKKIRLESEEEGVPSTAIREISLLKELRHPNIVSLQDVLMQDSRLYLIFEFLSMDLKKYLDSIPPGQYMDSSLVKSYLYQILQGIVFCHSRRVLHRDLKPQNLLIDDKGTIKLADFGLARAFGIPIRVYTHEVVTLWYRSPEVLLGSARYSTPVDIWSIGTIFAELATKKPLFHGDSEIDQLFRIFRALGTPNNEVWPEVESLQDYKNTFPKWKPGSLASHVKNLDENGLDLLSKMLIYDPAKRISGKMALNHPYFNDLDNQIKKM
Sequence of RAC-alpha serine/threonine-protein kinase (Homo sapiens) (P31749 whole entry): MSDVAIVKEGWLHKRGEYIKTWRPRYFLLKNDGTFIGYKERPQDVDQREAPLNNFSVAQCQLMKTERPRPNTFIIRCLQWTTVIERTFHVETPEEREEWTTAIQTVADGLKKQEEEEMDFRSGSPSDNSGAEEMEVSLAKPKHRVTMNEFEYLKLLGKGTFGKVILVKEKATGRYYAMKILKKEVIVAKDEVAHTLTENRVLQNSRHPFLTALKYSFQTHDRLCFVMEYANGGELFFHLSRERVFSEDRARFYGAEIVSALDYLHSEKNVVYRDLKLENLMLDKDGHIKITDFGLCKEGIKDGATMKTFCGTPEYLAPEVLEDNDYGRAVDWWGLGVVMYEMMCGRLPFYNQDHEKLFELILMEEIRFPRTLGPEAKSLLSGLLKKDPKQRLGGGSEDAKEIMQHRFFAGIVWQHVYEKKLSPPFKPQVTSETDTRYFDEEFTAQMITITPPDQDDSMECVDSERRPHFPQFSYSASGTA
Sequence of Mitogen-activated protein kinase 8 (Homo sapiens) (P45983 whole entry): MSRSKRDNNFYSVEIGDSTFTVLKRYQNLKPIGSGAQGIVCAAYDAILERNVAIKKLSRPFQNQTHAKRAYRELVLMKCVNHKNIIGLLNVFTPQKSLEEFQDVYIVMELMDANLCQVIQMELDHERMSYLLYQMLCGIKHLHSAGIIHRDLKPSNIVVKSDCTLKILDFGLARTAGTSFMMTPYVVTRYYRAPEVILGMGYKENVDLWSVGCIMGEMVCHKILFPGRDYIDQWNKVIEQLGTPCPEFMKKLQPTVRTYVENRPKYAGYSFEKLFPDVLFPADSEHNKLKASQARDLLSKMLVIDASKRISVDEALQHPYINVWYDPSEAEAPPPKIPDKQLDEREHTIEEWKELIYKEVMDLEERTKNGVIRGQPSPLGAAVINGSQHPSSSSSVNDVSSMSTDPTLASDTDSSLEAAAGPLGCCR
Sequence of Ribosomal protein S6 kinase alpha-3 (Homo sapiens) (P51812 whole entry): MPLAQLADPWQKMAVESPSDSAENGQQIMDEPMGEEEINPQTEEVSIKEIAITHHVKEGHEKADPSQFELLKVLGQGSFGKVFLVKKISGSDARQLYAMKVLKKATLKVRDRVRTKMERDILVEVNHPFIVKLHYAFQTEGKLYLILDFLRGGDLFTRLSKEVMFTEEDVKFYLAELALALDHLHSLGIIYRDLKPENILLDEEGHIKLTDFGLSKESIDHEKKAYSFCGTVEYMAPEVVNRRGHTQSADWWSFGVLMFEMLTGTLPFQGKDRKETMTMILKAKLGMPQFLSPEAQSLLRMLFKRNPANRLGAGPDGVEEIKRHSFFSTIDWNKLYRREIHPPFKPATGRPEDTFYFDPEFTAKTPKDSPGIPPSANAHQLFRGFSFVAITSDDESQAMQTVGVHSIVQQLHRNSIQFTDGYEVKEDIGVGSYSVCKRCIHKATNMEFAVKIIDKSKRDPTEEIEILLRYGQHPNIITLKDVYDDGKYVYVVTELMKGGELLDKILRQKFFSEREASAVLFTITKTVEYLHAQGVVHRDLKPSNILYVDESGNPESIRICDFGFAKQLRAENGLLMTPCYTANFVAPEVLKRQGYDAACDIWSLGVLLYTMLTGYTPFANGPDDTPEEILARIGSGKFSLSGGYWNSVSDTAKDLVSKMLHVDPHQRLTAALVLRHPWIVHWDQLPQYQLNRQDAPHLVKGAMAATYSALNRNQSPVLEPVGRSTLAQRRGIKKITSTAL
Sequence of Fibroblast growth factor receptor 1 (Homo sapiens) (P11362 22-822 limits assumed): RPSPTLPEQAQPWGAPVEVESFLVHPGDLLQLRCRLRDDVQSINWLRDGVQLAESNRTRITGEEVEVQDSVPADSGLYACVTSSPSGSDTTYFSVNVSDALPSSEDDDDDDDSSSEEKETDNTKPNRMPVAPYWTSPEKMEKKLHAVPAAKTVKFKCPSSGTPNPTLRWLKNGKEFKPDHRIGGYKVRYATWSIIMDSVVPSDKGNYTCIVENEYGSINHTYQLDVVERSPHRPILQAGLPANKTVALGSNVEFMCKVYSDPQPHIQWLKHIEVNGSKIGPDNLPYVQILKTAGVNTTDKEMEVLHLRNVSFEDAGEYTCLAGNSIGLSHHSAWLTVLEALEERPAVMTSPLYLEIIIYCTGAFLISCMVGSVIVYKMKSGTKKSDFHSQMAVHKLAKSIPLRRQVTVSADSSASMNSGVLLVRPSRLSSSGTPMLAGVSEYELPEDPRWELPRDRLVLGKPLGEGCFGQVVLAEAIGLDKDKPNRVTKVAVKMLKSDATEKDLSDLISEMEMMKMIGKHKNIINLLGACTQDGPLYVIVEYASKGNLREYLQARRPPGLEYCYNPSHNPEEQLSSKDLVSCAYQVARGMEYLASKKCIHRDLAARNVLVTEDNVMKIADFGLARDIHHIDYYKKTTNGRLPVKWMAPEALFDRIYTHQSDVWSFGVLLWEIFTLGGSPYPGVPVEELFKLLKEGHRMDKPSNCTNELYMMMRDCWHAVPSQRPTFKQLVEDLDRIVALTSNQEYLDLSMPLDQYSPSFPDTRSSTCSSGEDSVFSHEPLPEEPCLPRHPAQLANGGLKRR
Sequence of Rho-associated protein kinase 2 (Homo sapiens) (O75116 whole entry, looked up): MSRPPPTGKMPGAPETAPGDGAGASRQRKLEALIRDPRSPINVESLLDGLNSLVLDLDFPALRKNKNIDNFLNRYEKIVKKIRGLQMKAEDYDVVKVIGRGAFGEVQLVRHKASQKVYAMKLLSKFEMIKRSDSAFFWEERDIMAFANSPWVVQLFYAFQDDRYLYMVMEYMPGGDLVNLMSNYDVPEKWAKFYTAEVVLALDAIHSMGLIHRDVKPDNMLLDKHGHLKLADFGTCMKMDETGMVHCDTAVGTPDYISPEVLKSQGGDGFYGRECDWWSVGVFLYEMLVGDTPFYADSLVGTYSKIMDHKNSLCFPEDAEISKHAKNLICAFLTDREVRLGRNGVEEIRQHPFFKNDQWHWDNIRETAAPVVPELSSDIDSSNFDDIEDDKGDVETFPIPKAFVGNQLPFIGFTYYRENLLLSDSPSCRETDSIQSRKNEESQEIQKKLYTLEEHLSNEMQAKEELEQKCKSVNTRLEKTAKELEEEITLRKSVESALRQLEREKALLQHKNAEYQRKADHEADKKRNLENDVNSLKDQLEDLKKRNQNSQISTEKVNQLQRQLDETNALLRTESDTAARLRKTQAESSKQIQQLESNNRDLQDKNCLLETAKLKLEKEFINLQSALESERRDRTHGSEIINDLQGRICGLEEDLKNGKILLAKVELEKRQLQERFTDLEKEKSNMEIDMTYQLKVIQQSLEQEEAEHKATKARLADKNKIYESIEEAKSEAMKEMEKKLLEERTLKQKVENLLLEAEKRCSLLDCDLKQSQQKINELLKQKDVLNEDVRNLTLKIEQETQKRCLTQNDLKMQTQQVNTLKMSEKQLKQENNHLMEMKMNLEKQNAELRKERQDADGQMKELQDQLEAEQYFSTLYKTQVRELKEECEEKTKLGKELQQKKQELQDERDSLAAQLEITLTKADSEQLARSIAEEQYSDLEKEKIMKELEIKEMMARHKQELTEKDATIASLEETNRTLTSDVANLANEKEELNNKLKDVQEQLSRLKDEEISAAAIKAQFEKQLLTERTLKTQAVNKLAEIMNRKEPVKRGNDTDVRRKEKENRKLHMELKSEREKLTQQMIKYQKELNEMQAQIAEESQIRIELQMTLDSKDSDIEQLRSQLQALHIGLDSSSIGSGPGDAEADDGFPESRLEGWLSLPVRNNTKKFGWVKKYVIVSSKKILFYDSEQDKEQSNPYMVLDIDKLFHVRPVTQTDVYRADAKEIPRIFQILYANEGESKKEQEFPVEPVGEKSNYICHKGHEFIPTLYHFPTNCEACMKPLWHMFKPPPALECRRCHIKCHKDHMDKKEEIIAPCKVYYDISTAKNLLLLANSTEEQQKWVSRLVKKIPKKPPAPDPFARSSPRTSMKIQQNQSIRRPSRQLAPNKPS

| inhibition [1] | inhibition [2] | inhibition [3] | inhibition [4] | inhibition [5] | inhibition [6] | inhibition [7] | inhibition [8] | inhibition [9] | inhibition [10] | inhibition [11] | inhibition [12] | inhibition [13] | inhibition [14] | inhibition [15] | inhibition [16] | inhibition [17] | inhibition [18] | inhibition [19] | Compound |
| --- | --- | --- | --- | --- | --- | --- | --- | --- | --- | --- | --- | --- | --- | --- | --- | --- | --- | --- | --- |
| 0% | 17% | 5% | 0% | 0% | 0% | 8% | 1% | 5% | 0% | 4% | 0% | 5% | 9% | 0% | 5% | 4% | 0% | 2% | COC[C@@H]1CCCN1C(=O)[C@@H]1CCCN1c1cc(Nc2cccc(OC)c2)nc(N)n1 |
| 0% | 3% | 0% | 0% | 0% | 0% | 5% | 2% | 0% | 0% | 3% | 0% | 0% | 1% | 0% | 0% | 0% | 0% | 0% | COC[C@@H]1CCCN1C(=O)C1CCCN1c1cc(Nc2cccc(Br)c2)ncn1 (stereo partly specified) |
| 4% | 33% | 3% | 0% | 0% | 0% | 10% | 6% | 5% | 20% | 8% | 54% | 0% | 2% | 1% | 0% | 11% | 0% | 0% | Cc1cccc(Nc2nccc(Nc3cccc(C(=O)NCc4ccc(N(C)C)cc4)c3)n2)c1 |
| 1% | 10% | 0% | 0% | 0% | 0% | 3% | 3% | 0% | 0% | 0% | 0% | 0% | 4% | 0% | 3% | 6% | 0% | 31% | Cc1cccc(Nc2ncnc3c2CN(C(=O)c2ccc(N(C)C)c4ccccc24)CC3)c1 |
| 3% | 5% | 0% | 0% | 0% | 0% | 8% | 1% | 0% | 0% | 0% | 0% | 3% | 6% | 0% | 0% | 4% | 0% | 0% | COC[C@@H]1CCCN1C(=O)[C@@H]1CCCN1c1nccc(Nc2ccccc2)n1 |
| 0% | 1% | 6% | 0% | 0% | 0% | 18% | 2% | 14% | 21% | 17% | 29% | 0% | 1% | 0% | 0% | 41% | 27% | 99% | CC(=O)N1CCN(C(=O)c2cccc(Nc3cc(N(C)c4cccc(C)c4)ncn3)c2)CC1 |
| 0% | 2% | 0% | 13% | 0% | 0% | 7% | 3% | 0% | 5% | 0% | 0% | 0% | 3% | 1% | 0% | 18% | 0% | 0% | Cc1cccc(Oc2ccnc(N3CCN(C(=O)c4c(C)noc4C)CC3)n2)c1 |
| 11% | 18% | 0% | 55% | 1% | 0% | 45% | 0% | 3% | 52% | 71% | 98% | 0% | 11% | 0% | 2% | 43% | 1% | 0% | O=C(NCCc1ccc(O)cc1)c1cccc(Nc2nccc(Nc3ccc4ncsc4c3)n2)c1 |
| 1% | 0% | 0% | 11% | 0% | 0% | 9% | 2% | 0% | 0% | 3% | 0% | 0% | 4% | 2% | 0% | 13% | 0% | 0% | Nc1nc(Nc2ccc(C(=O)NCCc3ccncc3)cc2)cc(N2CCOCC2)n1 |
| 0% | 3% | 0% | 0% | 0% | 0% | 3% | 8% | 0% | 21% | 10% | 0% | 0% | 6% | 0% | 0% | 12% | 0% | 0% | CN(C)CC(C)(C)CNC(=O)C1CCN(c2cc(N3CCOCC3)nc(N)n2)CC1 |
| 0% | 0% | 1% | 0% | 0% | 1% | 8% | 1% | 0% | 0% | 0% | 0% | 0% | 0% | 1% | 0% | 2% | 0% | 0% | CN(CCc1ccccn1)C(=O)[C@@H]1CCCN1c1nccc(Nc2ccccc2)n1 |
| 2% | 23% | 1% | 7% | 0% | 0% | 20% | 3% | 0% | 59% | 26% | 27% | 0% | 7% | 2% | 0% | 83% | 26% | 100% | Cc1cccc(Nc2cc(Nc3cccc(C(=O)N(CC(C)O)CC(C)O)c3)ncn2)c1 (stereo unspecified) |
| 0% | 2% | 8% | 3% | 7% | 0% | 6% | 5% | 5% | 6% | 0% | 0% | 0% | 10% | 2% | 0% | 11% | 0% | 0% | Clc1ccc2sc(CN3CCN(c4ncnc5c4CN(Cc4ccccc4)CC5)CC3)cc2c1 |
| 2% | 21% | 0% | 19% | 6% | 0% | 7% | 9% | 0% | 7% | 6% | 0% | 0% | 6% | 1% | 0% | 7% | 0% | 36% | COc1cccc(Nc2cc(Nc3cccc(C(=O)N(C)CCc4ccccn4)c3)nc(N)n2)c1 |
